Among the data in ChEMBL document CHEMBL4732237, “Discovery of 4-alkoxy-2-aryl-6,7-dimethoxyquinolines as a new class of topoisomerase I inhibitors endowed with potent in vitro anticancer activity” (2021) are inhibition of growth values, retold here.

SMILES strings stand for the structures.

Type in all cases: functional
Common to all, as to details: read-out: GI

For one test, the system named is RXF 393. As to the kind of experiment: Growth inhibition of human RXF 393 cells at 10 uM incubated for 48 hrs by sulforhodamine B assay relative to control. In short, it runs like this: (§1)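 NCI one-dose screen. Cells grown in RPMI 1640 with 5% FBS and 2 mM L-glutamine, plated and incubated 24 h at 37 °C, 5% CO2. DMSO-dissolved drug added, then 48 h further incubation. Adherent cells fixed with cold TCA, suspension cells fixed after settling. Stained with 0.4% SRB, absorbance read at 515 nm. Reported as percent growth relative to no-drug control and time-zero cell number.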

A further test relates to KM12. As to the kind of experiment: Growth inhibition of human KM12 cells at 10 uM incubated for 48 hrs by sulforhodamine B assay relative to control. An outline of the steps: (§2)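 NCI-60 single-dose screen. Cells were grown in RPMI 1640 with 5% FBS and 2 mM L-glutamine and plated 24 h before drug addition. Compound was added at one concentration in DMSO-derived medium and incubated for 48 h at 37 °C in 5% CO2. Read-out was SRB protein stain at 515 nm. Result is percent growth versus the no-drug control and the time-zero cell count; values below 0 indicate lethality.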

In a further test the test system is A498. As to the kind of experiment: Growth inhibition of human A498 cells at 10 uM incubated for 48 hrs by sulforhodamine B assay relative to control. In short, it runs like this:
(§3)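 NCI one-dose screen across a 59-line panel. Cells were grown in RPMI 1640 with 5% FBS and 2 mM L-glutamine, plated and pre-incubated 24 h, then exposed to drug for 48 h at 37 °C, 5% CO2. Adherent cells were fixed with cold TCA (10% final), stained with 0.4% SRB in 1% acetic acid and read at 515 nm. Result is percent growth relative to no-drug control and time-zero cell count.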

A further test deals with NCI-H522. As to the kind of experiment: Growth inhibition of human NCI-H522 cells at 10 uM incubated for 48 hrs by sulforhodamine B assay relative to control. In short, it runs like this: as §1
The subject of another test is SK-MEL-28. In words: Growth inhibition of human SK-MEL-28 cells at 10 uM incubated for 48 hrs by sulforhodamine B assay relative to control. In short, it runs like this: as §1
Another test deals with HOP-62. As to the kind of experiment: Growth inhibition of human HOP-62 cells at 10 uM incubated for 48 hrs by sulforhodamine B assay relative to control. An outline of the steps:
as §2

A further test concerns SK-MEL-5. In words: Growth inhibition of human SK-MEL-5 cells at 10 uM incubated for 48 hrs by sulforhodamine B assay relative to control. An outline of the steps:
as §1

The subject of another test is T47D. As to the kind of experiment: Growth inhibition of human T47D cells at 10 uM incubated for 48 hrs by sulforhodamine B assay relative to control. An outline of the steps: as §3
In the next test the test system is SF-539. In words: Growth inhibition of human SF-539 cells at 10 uM incubated for 48 hrs by sulforhodamine B assay relative to control. An outline of the steps: as §1
The subject of the next test is SK-OV-3. In words: Growth inhibition of human SK-OV-3 cells at 10 uM incubated for 48 hrs by sulforhodamine B assay relative to control. An outline of the steps:
as §1

The next test has as its system UACC-257. In words: Growth inhibition of human UACC-257 cells at 10 uM incubated for 48 hrs by sulforhodamine B assay relative to control. In short, it runs like this:
as §3

The test system of a further test is SN12C. As to the kind of experiment: Growth inhibition of human SN12C cells at 10 uM incubated for 48 hrs by sulforhodamine B assay relative to control. In short, it runs like this: as §1
The test system of another test is TK-10. In words: Growth inhibition of human TK-10 cells at 10 uM incubated for 48 hrs by sulforhodamine B assay relative to control. An outline of the steps:
as §3

For `COc1cc2nc(-c3ccc(Cl)cc3)cc(OCCN3CCC(O)CC3)c2cc1OC`, the inhibition of growth at 10 µM in the test with RXF 393, in the test on KM12, in the test on A498, in the test with NCI-H522, with SK-MEL-28 and in the test on HOP-62 was 3% each time. Besides, the inhibition of growth at 10 µM in the test on SK-MEL-5, in the test on T47D, in the test on SF-539, in the test with SK-OV-3, with UACC-257 and with SN12C was 3% in each case. Besides, the inhibition of growth at 10 µM with TK-10 stood at 3%.

Turning to `COc1cc2nc(-c3ccc(Cl)cc3)cc(OCCN3CCCCC3)c2cc1OC`, the inhibition of growth at 10 µM in the test on RXF 393, in the test with KM12, with A498, in the test with NCI-H522, in the test with SK-MEL-28 and in the test with HOP-62 was 3% throughout. Also, the inhibition of growth at 10 µM with SK-MEL-5, in the test on T47D, in the test on SF-539, in the test on SK-OV-3, with UACC-257 and in the test with SN12C was 3% each time. Also, the inhibition of growth at 10 µM with TK-10 amounted to 3%.

As for `COc1cc2nc(-c3ccc(C(F)(F)F)cc3)cc(OCCN3CCCC3)c2cc1OC`, the inhibition of growth at 10 µM in the test with RXF 393, in the test on KM12, with A498, in the test on NCI-H522, with SK-MEL-28 and with HOP-62 was 13% in each case. Moreover, the inhibition of growth at 10 µM in the test on SK-MEL-5, in the test on T47D, with SF-539, in the test on SK-OV-3, in the test on UACC-257 and in the test on SN12C was 13% in each case. For the same molecule, the inhibition of growth at 10 µM in the test on TK-10 was 13%.

For `COc1cc2nc(-c3ccc(C(F)(F)F)cc3)cc(OCCN3CCOCC3)c2cc1OC`, the inhibition of growth at 10 µM with RXF 393, in the test with KM12, with A498, in the test with NCI-H522, in the test on SK-MEL-28 and in the test with HOP-62 was 13% each time. In addition, the inhibition of growth at 10 µM in the test with SK-MEL-5, with T47D, with SF-539, in the test with SK-OV-3, in the test on UACC-257 and with SN12C was 13% throughout. Besides, the inhibition of growth at 10 µM in the test on TK-10 was found to be 13%.

For the molecule `COc1cc2nc(-c3ccc(Cl)cc3)cc(OCCN3CCOCC3)c2cc1OC`, the inhibition of growth at 10 µM in the test with RXF 393, in the test on KM12, in the test on A498, in the test with NCI-H522, in the test on SK-MEL-28 and in the test on HOP-62 was 3% in each case. Also, the inhibition of growth at 10 µM in the test with SK-MEL-5, with T47D, with SF-539, in the test with SK-OV-3, in the test with UACC-257 and in the test on SN12C was 3% in each case. The inhibition of growth at 10 µM with TK-10 turned out to be 3%.

Take `COc1cc2nc(-c3ccsc3)cc(OCCCN3CCC(O)CC3)c2cc1OC`: the inhibition of growth at 10 µM with RXF 393, in the test with KM12, with A498, in the test with NCI-H522, with SK-MEL-28 and in the test with HOP-62 was 32% throughout. In addition, the inhibition of growth at 10 µM in the test with SK-MEL-5, in the test on T47D, in the test with SF-539, in the test with SK-OV-3, with UACC-257 and in the test with SN12C was 32% throughout. For the same molecule, the inhibition of growth at 10 µM in the test with TK-10 amounted to 32%.

For `COc1cc2nc(-c3cccs3)cc(OCCCN3CCC(O)CC3)c2cc1OC`, the inhibition of growth at 10 µM in the test on RXF 393, with KM12, in the test with A498, in the test on NCI-H522, in the test on SK-MEL-28 and in the test on HOP-62 was 20% each time. For the same molecule, the inhibition of growth at 10 µM in the test with SK-MEL-5, in the test with T47D, with SF-539, in the test on SK-OV-3, in the test on UACC-257 and in the test with SN12C was 20% throughout. Further, the inhibition of growth at 10 µM with TK-10 is 20%.

In the case of `COc1cc2nc(-c3ccc(C(F)(F)F)cc3)cc(OCCN3CCC(O)CC3)c2cc1OC`, the inhibition of growth at 10 µM in the test on RXF 393, in the test on KM12, with A498, in the test with NCI-H522, in the test on SK-MEL-28 and in the test with HOP-62 was 13% in each case. Besides, the inhibition of growth at 10 µM in the test on SK-MEL-5, in the test on T47D, in the test on SF-539, in the test with SK-OV-3, in the test on UACC-257 and in the test on SN12C was 13% throughout. Further, in the test on TK-10, the inhibition of growth at 10 µM was found to be 13%.

In the case of `COc1cc2nc(-c3ccco3)cc(OCCCN3CCC(O)CC3)c2cc1OC`, the inhibition of growth at 10 µM in the test with RXF 393, in the test with KM12, with A498, in the test with NCI-H522, in the test with SK-MEL-28 and with HOP-62 was 46% throughout. For the same molecule, the inhibition of growth at 10 µM in the test on SK-MEL-5, with T47D, in the test on SF-539, in the test with SK-OV-3, in the test with UACC-257 and in the test with SN12C was 46% throughout. Also, in the test on TK-10, the inhibition of growth at 10 µM came to 46%.

Consider `COc1cc2nc(-c3ccc(Cl)cc3)cc(OCCN3CCCC3)c2cc1OC`, for which the inhibition of growth at 10 µM in the test with RXF 393, in the test with KM12, in the test on A498, in the test on NCI-H522, in the test with SK-MEL-28 and in the test on HOP-62 was 3% throughout. Further, the inhibition of growth at 10 µM in the test on SK-MEL-5, in the test on T47D, in the test with SF-539, in the test on SK-OV-3, in the test on UACC-257 and in the test with SN12C was 3% each time. For the same molecule, the inhibition of growth at 10 µM with TK-10 worked out at 3%.

Take `COc1cc2nc(-c3ccc(C(F)(F)F)cc3)cc(OCCN3CCCCC3)c2cc1OC`: the inhibition of growth at 10 µM in the test on RXF 393, in the test on KM12, with A498, with NCI-H522, in the test on SK-MEL-28 and in the test with HOP-62 was 13% in each case. Further, the inhibition of growth at 10 µM with SK-MEL-5, with T47D, in the test on SF-539, with SK-OV-3, in the test on UACC-257 and with SN12C was 13% throughout. The inhibition of growth at 10 µM in the test with TK-10 was determined as 13%.
